Reference: ChEMBL document CHEMBL4513216, “Probing the Open Global Health Chemical Diversity Library for Multistage-Active Starting Points for Next-Generation Antimalarials” (ACS Infect Dis, 2020)

Assay: Toxicity liver stage against HepG2, at 10uM
Type: cell-based
Design: test concentration 10 uM, cell line HepG2-A16-CD81EGFP
Details: human, HepG2-A16-CD81EGFP cells; read-out: INHIBITION
How it was run: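 Uninfected HepG2-A16-CD81EGFP cells, 3 × 10^3 per well, 1536-well, plated on prespotted compound at 10 μM final, parasite-free screening media added to match infected plates; puromycin 10 μM positive, DMSO 0.5% negative; run in parallel with 48 h PbLuc assay at 37 °C, 5% CO2; viability by CellTiter-Glo luminescence, normalized to controls.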

| SMILES | cytotoxicity at 10 µM [%] |
| --- | --- |
| O=C(NC[C@H]1CCCC[C@H]1O)c1cccc2[nH]c(-c3ccco3)nc12 | -2.51 |
| O=S1(=O)NCC2(CCN(c3ncc(F)cn3)CC2)COc2ccccc21 | 4.74 |
| CN(C)C(=O)c1cc2c(nc1NCC1CC1)CCNCC2 | 8.39 |
| O=C(c1ccoc1)N1CCOCC2(CCN(Cc3cccs3)C2)C1 (stereo not given) | -2.98 |
| CCOCC1CN(C(=O)c2ccoc2C)Cc2cnn(C)c21 (stereo not given) | -2.48 |
| CC(C)Oc1ncnc2c1CCN(c1cc(C(F)(F)F)ncn1)CC2 | 19 |
| CCOc1ncnc2c1CCN(c1cc(C(F)(F)F)ncn1)CC2 | 12.8 |
| CC(C)CCNC(=O)c1c(-n2cnnn2)sc2c1CCCC2 | 8.79 |
| CNC(=O)[C@H]1C[C@@H]2CN(S(=O)(=O)c3ccccc3)C[C@@H]2N1C(C)=O | -10.4 |
| CCn1nc(C)c(C(=O)Nc2ccc3c(c2)C(C)(C)C(=O)N3C)c1C | 6.42 |
| CCOc1ccccc1Nc1nc2c(C)nn(C)c2c(=O)n1C | -7.53 |
| Cc1nc(NCc2nccn2C)cc(C2COCCN2)n1 (stereo not given) | 5.32 |
| N[C@@H]1CCC[C@@H](Oc2ccc(F)cc2Oc2cccc(F)c2)[C@@H]1O | -22.2 |
| O=C(NCC1CC1)Nc1cnc2ccc(F)cc2c1O | -8.58 |
| CN1CCC(Cc2cccc(-c3cc(F)ccc3C(=O)O)n2)CC1 | -3.22 |
| CC(C)N1CCC(Cc2cc(-c3cccc(C(=O)O)c3)ncn2)CC1 | -8.99 |
| CC(C)C(=O)N1CCC(Cc2nccnc2Nc2ccccn2)CC1 | -7.08 |
| Cc1c[nH]nc1C1CCCN(C(=O)c2c(C)noc2C)C1 (stereo not given) | -3.53 |
| Cn1ccc(C(=O)N2CCC(Cc3cccc4ncccc34)C2)n1 (stereo not given) | -4.83 |
| CCn1ncc(CN2CCc3c(nc(-c4cccnc4)[nH]c3=O)C2)c1C | 1.34 |
| Cc1csc(N2CCCN(C(=O)c3nccnc3N)CC2)n1 | -2.42 |
| CC(C)N(CC(C)(C)O)C(=O)NC1CC1 | 5.73 |

| SMILES | cytotoxicity at 10 µM [%] |
| --- | --- |
| CCCc1noc(C[S+]([O-])CC(=O)NCc2ccccc2)n1 (stereo not given) | -4.3 |
| COC(=O)CC(NC(=O)CCCn1cccn1)c1ccc(Cl)cc1 (stereo not given) | 4.7 |
| Clc1cccc(C(CNCc2cccnc2)N2CCOCC2)c1 (stereo not given) | -4.45 |
| Cc1ccc(C(C)(O)CNC(=O)NCCc2ccc3c(c2)CCO3)o1 (stereo not given) | -4.53 |
| COC(=O)c1sc2cccc(F)c2c1CNC(=O)C1CCOC1 (stereo not given) | 8.97 |
| CCN(CC(=O)Nc1cc(Cl)ccc1C)C(=O)c1ccc(=O)[nH]n1 | -0.898 |
| CN1CCC(CCNC(=O)N2CCN(Cc3ccon3)CC2)CC1 | -6.49 |
| CCC(=O)N1CCN(C(=O)Nc2cccc(N3CCOCC3)c2)CC1 | -3.1 |
| N#Cc1ccc(CNC(=O)NC2CCN(c3ncccn3)CC2)cc1 | 11.3 |
| Cc1n[nH]c(C2CN(CC(=O)NCCC3=CCCCC3)CCO2)n1 (stereo not given) | 12.9 |
| Cc1ccccc1-c1cc(NC(=O)NC2CCC(O)CC2)n(CCO)n1 (stereo not given) | 1.09 |
| CCOc1ncccc1NC(=O)c1ccc(C)s1 | -3.89 |
| CN(C)C(=O)C1CCCN1CCCNC(=O)c1cccc2[nH]ncc12 (stereo not given) | -1.07 |
| COc1ccc(CC(=O)N(C)C2CCN(C)C2=O)cc1F (stereo not given) | 0.0152 |
| CC(C)(C)c1cc(NC(=O)CN2CCCC(Cn3cncn3)C2)on1 (stereo not given) | 3.69 |
| CNS(=O)(=O)CCCN1CCCCCC1c1ccc(C)o1 (stereo not given) | -7.58 |
| CN(C)c1cc(CNCc2ccc(N3CCOCC3)cc2)ccn1 | 23.3 |
| CC(C)C(O)CCNC(=O)Nc1cc(F)ccc1-n1cccn1 (stereo not given) | -3.86 |
| CN(C)c1ncccc1CNC(=O)NCC(c1cccs1)N(C)C (stereo not given) | 11.6 |
| Cc1noc(CN2CCN(CC(C)O)CC2)n1 (stereo not given) | -10 |
| Cc1cc(C2CCCN2C(=O)NCc2cccc(F)c2)on1 (stereo not given) | 24.8 |
| Cc1cnn(C2CN(CC(O)c3ccc4c(c3)OCCO4)C2)c1 (stereo not given) | 21.9 |

| SMILES | cytotoxicity at 10 µM [%] |
| --- | --- |
| CC(CNC(=O)c1cccnc1Oc1cccnc1)N(C)C (stereo not given) | -14 |
| Cc1ccc(-c2nc(CN3CCOC(Cn4cccn4)C3)cs2)o1 (stereo not given) | -8.86 |
| CN(Cc1cccs1)C(=O)CN1CCCC1Cn1cncn1 (stereo not given) | -15.6 |
| NC(=O)C1CCN(C(=O)Cn2nc(-c3ccccc3)oc2=O)C1 (stereo not given) | -13 |
| CC(C)C1CN(C(=O)c2nccnc2N)CCS1 (stereo not given) | -8.54 |
| Cc1nn(C)c(N2CCOCC2)c1CNC(C)c1cccnc1 (stereo not given) | -13.6 |
| CN(C)CCO[C@H]1CN(C(=O)c2ccc(C#N)cc2)[C@@H]2COC[C@H]12 | 0.929 |
| Cc1ncsc1CN1CC[C@H]2C(=O)N(c3ccccc3)CCO[C@H]2C1 | 1.26 |
| CNCC(=O)Nc1cccc(-c2cnc(NCCO)nc2)c1 | -6.94 |
| C[C@H]1CCCCN1CCCNc1nccc(-c2c[nH][nH]c2=O)n1 | -6.91 |
| O=C1CN(CC2CC2)Cc2nc(NCCc3ccccn3)sc21 | -12.3 |
| O=C(Nc1ccc(-c2cnc(NCCO)nc2)cc1)[C@@H]1CCCCN1 | -5.08 |
| COC(C)(C)C(=O)N[C@H]1CN(c2ncccc2C(N)=O)C[C@@H]1C(C)C | 6.66 |
| Cc1ccc(CSc2nc(N)cc(NCCS(=O)(=O)N(C)C)n2)cc1 | 0.479 |
| CC(c1ccc(-c2cnc(N)nc2)cc1)N1CCOCC1 (stereo not given) | 1.97 |
| O=C(c1scc2c1OCCO2)N1CCC(Cc2cccc(CO)c2)C1 (stereo not given) | 6.01 |
| O=C(CCn1ccc(=O)[nH]c1=O)N1CCC(OCc2cccnc2)CC1 | -15.7 |
| CCn1nc(CC(C)C)cc1C(=O)N1CCCOC(CN2CCCC2)C1 (stereo not given) | -7.66 |
| CC(C)N(C)S(=O)(=O)c1ccc2c(c1)CCN(C(=O)c1cccnn1)C2 | -1.22 |
| CCC(=O)c1ccc(OCC(=O)NC(C)c2ncnn2CC)cc1 (stereo not given) | 1.9 |
| COc1ccc(Cl)cc1S(=O)(=O)N(C)CC(N)=O | 7.82 |
| Cc1ccccc1CS(=O)(=O)NCCCN1CCCC1 | -7.49 |

| SMILES | cytotoxicity at 10 µM [%] |
| --- | --- |
| CC1CCN(S(=O)(=O)NCC2CCOc3ccccc3C2)CC1 (stereo not given) | -1.25 |
| COCCN(C)C[C@@H]1CN(C(=O)c2cccc(C(F)(F)F)c2)C[C@@H]1CO | -17.5 |
| COCCn1ccnc1C1CCCN(C(=O)CSCC2CC2)C1 (stereo not given) | -14.6 |
| N#Cc1c(SCCN2CCCCC2)sc2c(O)cc(O)nc12 | -13.1 |
| CNC(=O)COc1ccc(CNc2cncc(-n3cccn3)n2)cc1 | -0.906 |
| CN(Cc1ccsc1)C(=O)c1cccc(S(=O)(=O)NCC2CCCO2)c1 (stereo not given) | -13.8 |
| COc1c(C2CCCN2CC(=O)Nc2cc(C)nn2C)c(C)nn1C (stereo not given) | 3.72 |
| COc1cccc2cc(CNC(=O)N3CCS(=O)(=O)CC3)oc12 | -19.3 |
| O=C(COc1ccccc1)NCCNC(=O)c1scnc1Cl | -4.83 |
| Cc1ccccc1CCNC(=O)CN1CCCC(Cn2cncn2)C1 (stereo not given) | -5.04 |
| Cc1cc(CN(C)C(=O)c2ccc(F)c(C(F)(F)F)c2)no1 | -10 |
| CC(C)C(C)NC(=O)c1cc(Br)c2c(c1)OCCO2 (stereo not given) | -9.89 |
| Cc1ccccc1OCCN1CCCC(c2cc(C(N)=O)[nH]n2)C1 (stereo not given) | -14.3 |
| Cc1nc(C2CCCN(C(=O)c3cc(Cl)c4c(c3)OCO4)C2)no1 (stereo not given) | -2.09 |
| Cc1cnn(CC2CCCCN2C(=O)c2csc(C)n2)c1 (stereo not given) | -1.16 |
| CCn1cnnc1CNC(=O)N1CCC(OCc2ccccc2)CC1 | -5.26 |
| CCn1cnnc1CNC(=O)N1CCN(CCc2ccccc2)CC1 | -8.14 |
| CCC1CN(CC(=O)Nc2cc(C)nn2C)CCO1 (stereo not given) | 1.14 |
| CCOc1ccc(CC(CNC(=O)c2sccc2C)C(N)=O)cc1 (stereo not given) | -4.18 |
| COc1ccccc1CCNC(=O)N1CCCC(c2nncn2C)C1 (stereo not given) | -25.4 |
| O=C(c1ccc2c(c1)COC2)N1CCC(Nc2ccccc2)CC1 | -7.54 |
| CC(C(=O)N1CCC(Nc2cccnn2)CC1)n1ccnc1 (stereo not given) | -9.44 |

| SMILES | cytotoxicity at 10 µM [%] |
| --- | --- |
| CC(C)N(Cc1cccc(F)c1)Cc1nc2c(cnn2C)c(=O)[nH]1 | -10.5 |
| O=C(c1ccc2c(c1)COC2)N1CCN(CC2CC2)CC1 | -7.18 |
| N#Cc1ccc(OCCCN2CCc3cncnc3C2)cc1 | -10 |
| Cc1csc(N2CCN(C(=O)CCc3ccccn3)CC2)n1 | -4.27 |
| Cc1cc(C)n(CC2CCCN2C(=O)Cc2c(C)noc2C)n1 (stereo not given) | -4.05 |
| Cc1cc(N2CCC(NC(=O)C3CC3)CC2)nc(-c2ccncc2)n1 | -3.71 |
| Cc1nc(Nc2cnccn2)cc(C2CCN(CCO)C2)n1 (stereo not given) | 0.636 |
| O=C(c1ccccn1)N1CCC2(CC1)COC(COCC1CC1)C2 (stereo not given) | 5.14 |
| CCN1CCOCC12CCN(C(=O)Cc1cccs1)CC2 | 6.22 |
| COCc1nn(C(C)C)c2c1CCN(Cc1cccs1)C2 | -9.55 |
| Cn1nc(C2CCN(C(=O)CN3CCCCC3)CC2)c2cccnc21 | -30.1 |
| Cc1cc2c(=O)n3c(nc2s1)CCN(Cc1cnc(C)n1C)CC3 | -7.73 |
| COCCn1cc2c(n1)C(CNCc1ccsc1)OCC2 (stereo not given) | 3.89 |
| CN1CCN([C@@H]2CN(C(=O)Cc3ccsc3)[C@@H]3CCCO[C@H]23)CC1 | 2.87 |
| OCCOCc1n[nH]c2c1CN(Cc1ccco1)C2 | 6.71 |
| Cc1occc1C(=O)N1CCCC2(CCN(CCN3CCCC3)C2=O)C1 (stereo not given) | -9.18 |
| CCc1ncc(CN[C@@H]2CCCN(C(C)=O)[C@H]2c2ccc(C)s2)cn1 | -26.2 |
| Cc1cccc(CN2C[C@@H]3CN(Cc4ccoc4)CCO[C@@H]3C2)n1 | 6.53 |
| CN(C)C[C@]12COC[C@H]1CN(C(=O)Cc1ccc3c(c1)OCO3)C2 | -9.94 |
| O=C(C1CN(CC2CCOCC2)CC12CCOCC2)N1CCOCC1 (stereo not given) | 7.49 |
| O=S(=O)(C1CC1)N1CCC2(CC1)CN(Cc1nccs1)CCO2 | 8.1 |
| CN(C)CCNCCC(Cc1ccccc1)C1CCOC(C)(C)C1 (stereo not given) | 1.51 |
